Experiment [1] concerns K562. Nature of the experiment: Cytotoxicity against human K562 cells after 72 hrs by sulforhodamine B and MTT assay. The experiment is classed as functional, cell-based. Particulars: K562, 72 h. Summed up:
(§1)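 Log-phase cells were seeded, preincubated (overnight for SRB, 24 h for MTT), then given a five-concentration gradient in triplicate wells for 72 h. For MTT, reagent was added for 4 h at 37 °C, solubilized in SDS-isobutanol-HCl for 12-20 h, and read at 570 nm. IC50 was derived by the Logit method from at least 3 independent tests.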
For orientation: Tetrazolium assays rely on reduction of a dye to a coloured formazan, in cell work by metabolically active cells.

Experiment [2] deals with KB. The experiment in a line: Resistance index, ratio of IC50 for vincristine-selected multi drug-resistant human KB cells to IC50 for human KB cells. The experiment is classed as functional. Summed up: (§2)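 Resistance factor is the IC50 in the resistant line divided by the IC50 in the parental line. Both IC50s come from 72 h SRB/MTT growth-inhibition assays, derived by the Logit method from at least 3 independent tests.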

Experiment [3] deals with HCT-116. Nature of the experiment: Cytotoxicity against human HCT116 cells after 72 hrs by sulforhodamine B and MTT assay. Particulars: HCT-116, 72 h. The experiment is classed as functional, cell-based. Summed up: (§3)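 Log-phase cells were plated overnight and exposed for 72 h to a 5-concentration gradient, in triplicate wells. SRB arm: 10% cold TCA fixation for 1 h at 4 °C, 4 mg/ml SRB in 1% acetic acid for 15 min, dye dissolved in 10 mM Tris-HCl, read at 520 nm. MTT arm: 5 mg/mL MTT for 4 h at 37 °C, SDS-isobutanol-HCl solubilisation for 12–20 h, read at 570 nm. IC50 by Logit method from at least 3 independent tests.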

The subject of another experiment is MCF7. Nature of the experiment: Cytotoxicity against human MCF7 cells after 72 hrs by sulforhodamine B and MTT assay. To be noted: MCF7, 72 h. The experiment is classed as functional, cell-based. Summed up:
as §3

Experiment [4] concerns K562. The experiment in a line: Resistance index, ratio of IC50 for adriamycin-selected multi drug-resistant human K562 cells to IC50 for human K562 cells. The experiment is classed as functional. The gist of the method: as §2
The subject of experiment [5] is K562. The experiment in a line: Cytotoxicity against adriamycin-selected multi drug-resistant human K562 cells after 72 hrs by sulforhodamine B and MTT assay. The experiment is classed as functional, cell-based. Particulars: K562, 72 h. The gist of the method: as §1
Experiment [6] addresses DNA topoisomerase 2-alpha (Homo sapiens) (UniProt P11388). The experiment in a line: Inhibition of human topoisomerase 2-mediated decatenation of kinetoplast DNA at 100 uM after 15 mins by agarose gel electrophoresis. The gist of the method:
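ATP-dependent kDNA decatenation by 1 unit Topo II in 50 mM Tris-HCl pH 7.7, 50 mM KCl, 5 mM MgCl2, 1 mM ATP, 0.5 mM DTT, 0.5 mM EDTA and BSA, run for 15 min at 37 °C. Stopped with 10% SDS, then run on 1% agarose in TAE at 4 V/cm for 1 h and stained with ethidium bromide.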

Experiment [7] concerns KB. Nature of the experiment: Cytotoxicity against vincristine-selected multi drug-resistant human KB cells after 72 hrs by sulforhodamine B and MTT assay. The experiment is classed as functional, cell-based. The gist of the method: as §1
Experiment [8] concerns KB. Nature of the experiment: Cytotoxicity against human KB cells after 72 hrs by sulforhodamine B and MTT assay. The experiment is classed as functional, cell-based. The gist of the method:
as §3

For experiment [9], the system named is HL-60. The experiment in a line: Cell cycle arrest in human HL60 cells assessed as accumulation at G0/G1 phase at 1 uM after 24 hrs using propidium iodide stain by FACS-flow cytometry (reference value: 39%). The experiment is classed as functional. Background: In flow cytometry, cells or beads pass a laser one at a time.
The test system of experiment [10] is HL-60. Nature of the experiment: Cell cycle arrest in human HL60 cells assessed as accumulation at S phase at 10 uM after 24 hrs using propidium iodide stain by FACS-flow cytometry (reference value: 38.4%). The experiment is classed as functional.
Experiment [11] deals with HL-60. Nature of the experiment: Induction of apoptosis in human HL60 cells assessed as DNA fragmentation at 10 uM after 36 hrs by gel electrophoresis. The experiment is classed as functional, cell-based. The gist of the method: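 HL-60 cells were seeded and exposed to compound for 36 h. Harvested cells were lysed with an equal volume of 1.2% SDS, and the fragmented DNA was extracted and resolved by gel electrophoresis.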

The subject of experiment [12] is HL-60. Nature of the experiment: Cell cycle arrest in human HL60 cells assessed as accumulation at G0/G1 phase at 10 uM after 24 hrs using propidium iodide stain by FACS-flow cytometry (reference value: 39%). The experiment is classed as functional.
Experiment [13] deals with HL-60. The experiment in a line: Cell cycle arrest in human HL60 cells assessed as accumulation at G2/M phase at 10 uM after 24 hrs using propidium iodide stain by FACS-flow cytometry (reference value: 22.6%). The experiment is classed as functional.
In experiment [14] the test system is HL-60. The experiment in a line: Cell cycle arrest in human HL60 cells assessed as accumulation at G2/M phase at 1 uM after 24 hrs using propidium iodide stain by FACS-flow cytometry (reference value: 22.6%). The experiment is classed as functional.
Experiment [15] relates to HCT-116. Nature of the experiment: Cell cycle arrest in human HCT116 cells assessed as accumulation at G2/M phase at 1 to 10 uM after 24 hrs using propidium iodide stain by FACS-flow cytometry. The experiment is classed as functional, cell-based.
Experiment [16] has as its system HCT-116. The experiment in a line: Cell cycle arrest in human HCT116 cells assessed as accumulation at G0/G1 phase at 1 to 10 uM after 24 hrs using propidium iodide stain by FACS-flow cytometry. The experiment is classed as functional, cell-based.
The test system of experiment [17] is HL-60. The experiment in a line: Cell cycle arrest in human HL60 cells assessed as accumulation at S phase at 1 uM after 24 hrs using propidium iodide stain by FACS-flow cytometry (reference value: 38.4%). The experiment is classed as functional.

The source made the active and inactive calls. No cut-off for these calls is given here.

Chain of DNA topoisomerase 2-alpha (Homo sapiens) (P11388 whole entry): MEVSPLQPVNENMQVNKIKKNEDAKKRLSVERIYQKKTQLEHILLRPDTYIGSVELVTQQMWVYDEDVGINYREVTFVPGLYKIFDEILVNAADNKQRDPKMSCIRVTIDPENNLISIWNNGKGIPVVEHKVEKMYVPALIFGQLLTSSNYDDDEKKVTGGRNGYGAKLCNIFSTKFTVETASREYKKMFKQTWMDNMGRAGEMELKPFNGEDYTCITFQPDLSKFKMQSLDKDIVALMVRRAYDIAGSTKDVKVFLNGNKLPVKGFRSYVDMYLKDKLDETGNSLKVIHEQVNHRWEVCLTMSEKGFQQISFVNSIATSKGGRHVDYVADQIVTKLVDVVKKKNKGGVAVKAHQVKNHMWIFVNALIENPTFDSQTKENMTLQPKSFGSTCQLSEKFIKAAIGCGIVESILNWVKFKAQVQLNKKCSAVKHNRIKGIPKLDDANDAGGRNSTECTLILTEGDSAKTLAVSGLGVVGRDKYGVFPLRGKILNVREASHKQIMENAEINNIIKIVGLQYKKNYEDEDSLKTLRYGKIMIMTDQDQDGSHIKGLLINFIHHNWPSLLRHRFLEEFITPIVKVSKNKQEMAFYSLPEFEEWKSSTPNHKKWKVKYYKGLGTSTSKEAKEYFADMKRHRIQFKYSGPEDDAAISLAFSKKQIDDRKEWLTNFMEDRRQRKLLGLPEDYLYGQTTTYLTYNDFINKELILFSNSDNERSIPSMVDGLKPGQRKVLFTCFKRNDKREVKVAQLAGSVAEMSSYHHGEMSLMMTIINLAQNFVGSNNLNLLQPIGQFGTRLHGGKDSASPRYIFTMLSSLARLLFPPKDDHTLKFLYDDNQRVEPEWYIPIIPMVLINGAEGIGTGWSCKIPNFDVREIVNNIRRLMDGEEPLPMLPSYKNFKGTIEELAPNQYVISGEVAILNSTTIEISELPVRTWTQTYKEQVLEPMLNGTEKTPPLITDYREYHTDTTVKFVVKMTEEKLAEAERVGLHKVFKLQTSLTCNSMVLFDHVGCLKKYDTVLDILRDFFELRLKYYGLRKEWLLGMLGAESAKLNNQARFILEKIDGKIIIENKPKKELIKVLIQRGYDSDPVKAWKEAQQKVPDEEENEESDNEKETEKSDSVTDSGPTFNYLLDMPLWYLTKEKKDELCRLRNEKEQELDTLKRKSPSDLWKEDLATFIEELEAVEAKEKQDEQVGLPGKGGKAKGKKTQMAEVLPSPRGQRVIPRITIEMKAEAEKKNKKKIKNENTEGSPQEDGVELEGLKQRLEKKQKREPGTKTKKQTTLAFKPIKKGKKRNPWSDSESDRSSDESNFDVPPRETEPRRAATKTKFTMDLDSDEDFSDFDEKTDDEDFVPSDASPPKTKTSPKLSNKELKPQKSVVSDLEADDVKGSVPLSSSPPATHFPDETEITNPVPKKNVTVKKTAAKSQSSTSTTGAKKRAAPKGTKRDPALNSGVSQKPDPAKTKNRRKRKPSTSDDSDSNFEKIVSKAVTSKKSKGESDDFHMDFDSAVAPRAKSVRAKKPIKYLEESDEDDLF

As a reminder, the IC50 is the point on the concentration scale where inhibition reaches its midpoint. With `COc1cc([C@@H]2c3cc4c(cc3[C@@H](O[C@@H]3O[C@@H]5CO[C@@H](C)O[C@H]5[C@H](O)[C@H]3O)[C@H]3COC(=O)[C@H]23)OCO4)cc(OC)c1O` [ETOPOSIDE], the 50% inhibitory concentration (IC50) in the experiment with K562 [1] amounted to 5.16 µM; in the experiment on HCT-116 [3], 0.91 µM; with MCF7, 1.09 µM; in the experiment on K562 [5] it was 243 µM; with KB [7], 153 µM; with KB [8], 0.85 µM. The figures for the “Ratio IC50” value with KB [2] and in the experiment on K562 [4] were 180.3 and 47.1, respectively. Further, in experiment [6], the inhibition entry was “inactive”.

Turning to `COc1cc2c(O[C@@H]3OC[C@H](O)[C@H](O)[C@H]3O)c3c(c(-c4ccc5c(c4)OCO5)c2cc1OC)C(=O)OC3` [ACUTISSIMALIGNAN A], the IC50 in the experiment with HCT-116 [3] is over 10 µM; in the experiment on MCF7, over 10 µM; in the experiment on KB [8], 6.88 µM. Moreover, the inhibition entry in experiment [6] was “inactive”.

As for `CC[C@]1(O)C[C@H]2CN(CCc3c([nH]c4ccccc34)[C@@](C(=O)OC)(c3cc4c(cc3OC)N(C=O)[C@H]3[C@@](O)(C(=O)OC)[C@H](OC(C)=O)[C@]5(CC)C=CCN6CC[C@]43[C@@H]65)C2)C1` [VINCRISTINE], the “Ratio IC50” value in the experiment on KB [2] was found to be 536.7. Moreover, the half-inhibitory concentration (IC50) with KB [7] is 1.61 µM; in the experiment with KB [8] it was 0.003 µM.

Take `COc1cc2c(O[C@@H]3O[C@H](CO)[C@@H](O)[C@H](O)[C@H]3O)c3c(c(-c4ccc5c(c4)OCO5)c2cc1OC)C(=O)OC3`: the half-inhibitory concentration (IC50) was 9.67 µM with HCT-116 [3], 2.44 µM in the experiment on MCF7 and over 10 µM with KB [8]. Moreover, the inhibition entry in experiment [6] is “inactive”.

With `COc1cc2c(O)c3c(c(-c4ccc5c(c4)OCO5)c2cc1OC)C(=O)OC3` [DIPHYLLIN], the IC50 came to 1.67 µM with K562 [1]; 3.54 µM with HCT-116 [3]; 0.54 µM with MCF7; 23.5 µM in the experiment on K562 [5]; 3.15 µM in the experiment on KB [7]; 0.78 µM in the experiment with KB [8]. The “Ratio IC50” value amounted to 4 with KB [2] and 14.1 in the experiment on K562 [4]. In addition, in experiment [6], the inhibition result was “Active”.

Turning to `COc1cc2c(O[C@@H]3O[C@@H]4CO[C@@H](C(C)C)O[C@H]4[C@H](O)[C@H]3O)c3c(c(-c4ccc5c(c4)OCO5)c2cc1OC)C(=O)OC3`, the IC50 in the experiment on HCT-116 [3] was found to be 0.016 µM; in the experiment with MCF7, 0.0002 µM; in the experiment with KB [8], 0.0006 µM. Moreover, in experiment [6], the inhibition entry was “Active”.

Regarding `COC[C@H]1O[C@@H](Oc2c3c(c(-c4ccc5c(c4)OCO5)c4cc(OC)c(OC)cc24)C(=O)OC3)[C@H](O)[C@@H](O)[C@@H]1O`, the 50% inhibitory concentration (IC50) is over 10 µM in the experiment with HCT-116 [3], over 10 µM in the experiment with MCF7 and 4.5 µM with KB [8]. Moreover, the inhibition result in [6] is “inactive”.

As to `COc1cc2c(O[C@@H]3O[C@H](CO)[C@H](O)[C@H](O)[C@H]3O)c3c(c(-c4ccc5c(c4)OCO5)c2cc1OC)C(=O)OC3`, the figures for the 50% inhibitory concentration (IC50) with HCT-116 [3], in the experiment on MCF7 and in the experiment with KB [8] were over 10 µM, 4.11 µM and 4.89 µM, respectively. For the same compound, the inhibition entry in experiment [6] is “inactive”.

For `COC[C@H]1O[C@@H](Oc2c3c(c(-c4ccc5c(c4)OCO5)c4cc(OC)c(OC)cc24)C(=O)OC3)[C@H](O)[C@@H](O)[C@H]1O`, the concentration for half-maximal inhibition (IC50) in the experiment on HCT-116 [3] is over 10 µM; with MCF7, over 10 µM; with KB [8], 4.1 µM. For the same compound, the inhibition entry in experiment [6] was “inactive”.

`COc1cc2c(O[C@@H]3O[C@@H]4COC(C)(C)O[C@H]4[C@H](O)[C@H]3O)c3c(c(-c4ccc5c(c4)OCO5)c2cc1OC)C(=O)OC3`: the concentration for half-maximal inhibition (IC50) in the experiment with HCT-116 [3] came to 0.043 µM; in the experiment on MCF7 it was 0.053 µM; with KB [8], 0.01 µM. The inhibition entry in [6] is “Active”.

Take `COc1cccc2c1C(=O)c1c(O)c3c(c(O)c1C2=O)C[C@@](O)(C(=O)CO)C[C@@H]3O[C@H]1C[C@H](N)[C@H](O)[C@H](C)O1` [DOXORUBICIN]: in the experiment with K562 [4], the “Ratio IC50” value worked out at 132.2.

For the compound `COc1cc2c(O[C@@H]3O[C@H](C)[C@H](O)[C@H](O)[C@H]3O)c3c(c(-c4ccc5c(c4)OCO5)c2cc1OC)C(=O)OC3`, the half-inhibitory concentration (IC50) in the experiment with HCT-116 [3] worked out at 6.43 µM; in the experiment with MCF7, 1.81 µM; in the experiment on KB [8], 3.05 µM. Besides, the Activity in the experiment with HL-60 [9] is given as 38.6%; with HL-60 [10], 34.6%; in the experiment on HL-60 [12], 40.5%; in the experiment on HL-60 [13], 24.9%; in the experiment on HL-60 [14] it was 31.5%; in the experiment with HL-60 [17], 30%. In addition, the outcome in the experiment with HL-60 [11] was Active. Also, the inhibition result in [6] was “inactive”. Besides, the result in the experiment with HCT-116 [15] and with HCT-116 [16] was inactive.

For `COc1cc2c(O[C@H]3O[C@@H](C)[C@@H](O)[C@@H](O)[C@@H]3O)c3c(c(-c4ccc5c(c4)OCO5)c2cc1OC)C(=O)OC3` [PATENTIFLORIN B], the IC50 is over 10 µM with HCT-116 [3], 1.42 µM in the experiment on MCF7 and over 10 µM in the experiment on KB [8]. For the same compound, the outcome in the experiment with HL-60 [11] was Active. In experiment [6], the inhibition entry is “inactive”.

As to `COc1cc2c(O[C@@H]3O[C@H](COCc4ccccc4)[C@@H](O)[C@H](O)[C@H]3O)c3c(c(-c4ccc5c(c4)OCO5)c2cc1OC)C(=O)OC3`, the IC50 in the experiment with HCT-116 [3] stood at 0.036 µM; with MCF7 it was 0.028 µM; with KB [8] it was 0.015 µM. Besides, the inhibition entry in [6] was “Active”.

As for `COc1cc2c(O[C@H]3O[C@@H](C)[C@@H](OC(C)=O)[C@@H](O)[C@@H]3O)c3c(c(-c4ccc5c(c4)OCO5)c2cc1OC)C(=O)OC3` [4'-O-ACETYLPATENTIFLORIN B], the IC50 in the experiment with HCT-116 [3] came out at 0.27 µM; in the experiment on MCF7, 0.11 µM; in the experiment with KB [8], 0.14 µM. In [6], the inhibition result was “Active”.

Source of the values: ChEMBL document CHEMBL1926616, “Design, synthesis and biological evaluation of novel glycosylated diphyllin derivatives as topoisomerase II inhibitors” (Eur J Med Chem, 2012).
